Measurements as given in ChEMBL document CHEMBL1140767, “Discovery and structure-activity relationship of N-phenyl-1H-pyrazolo[3,4-b]quinolin-4-amines as a new series of potent apoptosis inducers” (Bioorg Med Chem, 2008).
pEC50: −log10 of the molar value. “And” between values parts separate entries of the source, which are not always exact repeats. Equal values may be shown once.

Experiments:
[1] = system: T47D; assay: Induction of apoptosis in human T47D cells assessed as caspase-3 activation; type: functional, cell-based
Procedure, shortened: (§1)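 Cells grown in RPMI-1640 + 10% FCS, trypsinized, and resuspended at 0.65 × 10^6 cells/mL. Treated in 384-well plates with 0.005–10 µM final compound (1% DMSO) for 24 h. N-(Ac-DEVD)-N'-ethoxycarbonyl-R110 substrate was then added, and fluorescence (ex 485/em 525 nm) was read at 0 and 3 h. Activity is the net RFU ratio of test to control. EC50 from a sigmoidal fit at 50% maximal response; mean of ≥3 experiments ± SEM.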

[2] = system: HCT-116; assay: Induction of apoptosis in human HCT116 cells assessed as caspase-3 activation; type: functional, cell-based; procedure, shortened: as §1
[3] = system: SNU-398; assay: Induction of apoptosis in human SNU398 cells assessed as caspase-3 activation; type: functional, cell-based; procedure, shortened: as §1
[4] = system: T47D; assay: Antiproliferation activity against human T47D cells; type: functional
Procedure, shortened: (§2)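 Cells in RPMI-1640 + 10% FCS, 5% CO2, 37 °C. Seeded at 4.4 × 10^4 cells/mL in 96-well plates and exposed to compound at 0.001–10 µM final (1% DMSO) for 48 h at 37 °C. Viability read by CellTiter-Glo luminescence. A 0.5 h plate gave the initial-cell baseline and untreated wells gave maximal proliferation. GI50 is the mean of ≥3 experiments ± SEM.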

[5] = system: HCT-116; assay: Antiproliferation activity against human HCT116 cells; type: functional; procedure, shortened: as §2
[6] = system: SNU-398; assay: Antiproliferation activity against human SNU398 cells; type: functional; procedure, shortened: as §2
[7] = system: T47D; assay: Induction of apoptosis in human T47D cells assessed as accumulation at S phase at […] after 24 hrs; type: functional
Procedure, shortened: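 T47D cells treated with 50 nM compound, or DMSO as control, for 24 h or 48 h at 37 °C. Cells then stained with propidium iodide and analysed by flow cytometry for DNA-content histograms. Sub-diploid DNA content was taken to indicate apoptotic cells.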

Row | Structure (SMILES) | pEC50 [1] | pEC50 [2] | pEC50 [3] | GI50 [4] [nM] | GI50 [5] [nM] | GI50 [6] [nM] | Activity [7]
1 | COc1ccc(Sc2c3ccccc3nc3c2c(C)nn3C)cc1 | 5.26 | 5.18 | 5.30 | – | – | – | –
2 | COc1cccc(Nc2c3ccccc3nc3c2c(C)nn3C)c1 | 5.14 | < 5.00 | < 5.00 | – | – | – | –
3 | COc1ccc(Nc2c3ccccc3nc3[nH]nc(C)c23)cc1 | < 5.00 | < 5.00 | < 5.00 | > 10000 | > 10000 | > 10000 | –
4 | CC(=O)c1ccc(Nc2c3ccccc3nc3c2c(C)nn3C)cc1 | 6.28 | 6.18 | 6.57 | – | – | – | –
5 | CC(=O)c1ccc(Nc2c3cc(C)ccc3nc3c2c(C)nn3C)cc1 | < 5.00 | < 5.00 | < 5.00 | – | – | – | –
6 | CC(=O)c1ccc(Nc2c3ccccc3nc3c2cnn3C)cc1 | 5.94 | 5.87 | 6.14 | – | – | – | –
7 | Cc1nn(C)c2nc3ccccc3c(Nc3ccc(C(=O)C(C)C)cc3)c12 | 6.36 | 6.41 | 6.62 | – | – | – | –
8 | CCC(=O)c1ccc(Nc2c3ccccc3nc3c2c(C)nn3CC)cc1 | 6.68 | 6.72 | 6.82 | – | – | – | –
9 | COC(=O)c1ccc(Nc2c3ccccc3nc3c2c(C)nn3C)cc1 | 6.27 | 6.17 | 6.57 | – | – | – | –
10 | Cc1nn(C)c2nc3ccccc3c(Nc3ccc(C(=O)O)cc3)c12 | < 5.00 | < 5.00 | < 5.00 | – | – | – | –

The next lines start with results.

Row | pEC50 [1] | pEC50 [2] | pEC50 [3] | GI50 [4] [nM] | GI50 [5] [nM] | GI50 [6] [nM] | Structure (SMILES) | Activity [7]
11 | 5.95 | 6.03 | 6.18 | – | – | – | CC(=O)c1ccc(Nc2c3cccc(C)c3nc3c2c(C)nn3C)cc1 | –
12 | 6.00 | 5.90 | 6.32 | – | – | – | COc1ccc(Nc2c3ccccc3nc3c2c(C)nn3C)cc1 | –
13 | < 5.00 | < 5.00 | < 5.00 | – | – | – | CC(=O)c1ccc(Nc2c3ccccc3nc3c2c(C(C)C)nn3C)cc1 | –
14 | 5.28 | 5.22 | 5.88 | – | – | – | COC(=O)c1ccc(N(C)c2c3ccccc3nc3c2c(C)nn3C)cc1 | –
15 | 6.35 | 6.18 | 6.36 | 560 | 500 | 170 | CC(=O)c1cccc(Nc2c3c(nc4ccccc24)CCC3)c1 | –
16 | 6.29 | 6.32 | 6.57 | – | – | – | CCC(=O)c1ccc(Nc2c3cccc([N+](=O)[O-])c3nc3c2c(C)nn3C)cc1 | –
17 | 6.85 | 6.48 | 7.28 | 590 | 930 | 140 | CCC(O)c1ccc(Nc2c3ccccc3nc3c2c(C)nn3C)cc1 (stereo not drawn) | –
18 | < 5.00 | < 5.00 | < 5.00 | – | – | – | CC(=O)c1ccc(Oc2c3ccccc3nc3c2c(C)nn3C)cc1 | –
19 | 7.15 | 7.19 | 7.47 | 26 | 42 | 16 | CCC(=O)c1ccc(Nc2c3ccccc3nc3c2c(C)nn3C)cc1 | 13.6% and 7.6% and 18.8%
20 | < 5.00 | < 5.00 | < 5.00 | – | – | – | Cc1nn(C)c2nc3ccccc3c(Nc3ccc(C(N)=O)cc3)c12 | –
